Screening results as filed in PubChem BioAssay.
HIF activator: HIF pathway transcriptional activation. U2OS HRE-luciferase reporter, luminescence; normalized: DMSO 0%, desferrioxamine 100%. activation, % at 7.5 µM (by protocol). 0.32% of 300,000 active;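 active = mean activation of at least 10% of the iron chelator positive control signal, with at least half of replicates also reaching 10%; inconclusive = mean and replicate majority disagree about reaching 10%; inactive = mean and most replicates under 10%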
CSC inhib: blocks cancer stem cells. inhibition, % at 7.5 µM. cancer stem cell-like cells viability, luminescence. 1.1% of 300,000 active; in the data active = inhibition above about 75%; inconclusive = no clear call, values can overlap the other calls; tested in HMLE shEcad cells
T cruzi inh: T. cruzi replication inhibition. T. cruzi beta-gal in NIH3T3, luminescence, 90 h. inhibition, % (concentration not given with the values). AID 1885. 1.4% of 300,000 active;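 active = mean inhibition across valid replicates above about 55%, limit read from the data; inconclusive = mean below that limit but half or more replicates reach it; inactive = mean below it, under half of replicates reach it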;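 also: signal also drops with host cell toxicity which is not excluded here; 0% = plate median of DMSO wells and 100% = zero luminescence signal; higher percent means less beta-gal luminescence so fewer parasites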
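System: mouse NIH/3T3 fibroblasts infected with β-gal-expressing T. cruzi Tulahuen C4 / Input: NIH/3T3 cells, 5,000 per well / Buffer or medium: Low-serum DMEM with 2% FBS / Probe or stimulus: 5000 reporter trypomastigotes per well / Schedule: ≥90 h infection period, 3 h prior cell attachment / Measured by: GalScreen luminescence, 60 min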
Beta apoptosis: blocks beta cell apoptosis. protection from apoptosis, % (concentration not given with the values). INS-1E cytokine-induced death, ATP luminescence, 48 h; percent of positive-control rescue, neutral wells zero. 0.8% of 300,000 active. AID 435005;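 active = Every replicate reaches about 75%, or at least half do and their mean reaches it too, limit read from the data; inconclusive = At least half of replicates reach the limit but their mean does not; inactive = Under half of replicates reach the limit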;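 also: 0% = cytokine-treated negative control wells and 100% = positive control rescue; higher means more ATP so stronger rescue from cytokine killing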
SKKanGAS inh: inhibitors of SKKanGAS S. pyogenes growth in kanamycin (SK-promoter or general growth effect). BacTiter-Glo, 6 h. inhibition, % at 7.5 µM. 1.3% of 300,000 active. AID 1662;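 active = mean replicate score, as percent of positive control median, at least 50; inconclusive = mean below 50 but one replicate at or above 50; inactive = mean and every replicate below 50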;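 also: strain carries kanamycin resistance gene driven by streptokinase promoter and grows in 40 µg/ml kanamycin; loss of luminescence reflects streptokinase promoter inhibition or plain growth inhibition; 0% = median of DMSO wells and 100% = positive control at its reference dose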
PfHsp90 set2: inhibits growth of yeast expressing Plasmodium falciparum Hsp90. inhibition, % at 9.4 µM. S. cerevisiae expressing PfHsp90, BacTiter-Glo ATP, 48 h; yeast lacking PDR1 and PDR3 efflux regulators. 0.32% of 310,000 active;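 active = every replicate shows inhibition above about 80%, whatever the replicate mean, limit read from the data; inconclusive = mean inhibition reaches the set limit but some replicate falls short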;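 also: 0% = DMSO neutral controls and 100% = 20 µM radicicol positive controls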
An asterisk follows results filed as active. An excerpt weighted towards active compounds, which were near 3.6% of everything screened.

Cc1ccc(C)c(C(=O)COC(=O)c2cc(Cl)nc3ccccc23)c1 was read as HIF activator 0.0, CSC inhib -4.0, T cruzi inh -24.0, Beta apoptosis 0.4, SKKanGAS inh 53.6* and PfHsp90 set2 -31.7.
Screening CCCCN1/C(=C/c2cccc[n+]2C)Sc2cc(NC(C)=O)ccc21 returned HIF activator -2.2, CSC inhib -10.9, T cruzi inh 13.5, Beta apoptosis 25.2, SKKanGAS inh 0.3 and PfHsp90 set2 7.2.
Screening CN(C)c1ccc(/C=C(\NC(=O)c2ccccc2)C(=O)NCCN2CCOCC2)cc1 returned HIF activator -0.1, T cruzi inh -6.1, Beta apoptosis 2.6, SKKanGAS inh 1.5 and PfHsp90 set2 -5.7.
Screening CC(C)(C)N(Cc1ccccc1)C(=O)COC(=O)c1ccc(S(=O)(=O)N2CCOCC2)cc1 returned Beta apoptosis 1.6 and PfHsp90 set2 -46.6.
CC(=O)Nc1sc(C)c(C)c1C(=O)OCC(=O)N(CC(C)C)c1c(N)n(Cc2ccccc2)c(=O)[nH]c1=O was read as HIF activator -1.4, CSC inhib 81.1*, T cruzi inh 34.9, Beta apoptosis -5.4 and SKKanGAS inh 27.7.
`CCc1c(C)nc2ncnn2c1Nc1ccc(C)cc1` gave HIF activator -0.9, CSC inhib 14.7, T cruzi inh 1.1, Beta apoptosis -3.0, SKKanGAS inh -5.4 and PfHsp90 set2 5.3.
For CSc1ccccc1OCc1cc(C(=O)N2CCc3c(Cl)cccc3C2)no1 the results were HIF activator -0.7, CSC inhib 14.1, T cruzi inh 23.3, Beta apoptosis 78.7*, SKKanGAS inh 13.7 and PfHsp90 set2 0.1.
For CC1(OC(=O)c2ccco2)C(=O)C=C2C=C(C3CC3)OC=C2C1=O (centres undefined) the results were HIF activator -0.4, CSC inhib -6.5, T cruzi inh -13.0, Beta apoptosis -10.0, SKKanGAS inh 13.0 and PfHsp90 set2 -14.6.
For O=c1c2ccc(Cl)cc2nc(-c2cccc(C(F)(F)F)c2)n1O the results were HIF activator 0.6, CSC inhib -5.9, T cruzi inh -7.6, Beta apoptosis 51.3, SKKanGAS inh 96.8* and PfHsp90 set2 -104.5.
Screening Cc1cc(C)n(CCC(=O)Nc2cccc(F)c2)n1 returned HIF activator 0.1, CSC inhib -15.1, T cruzi inh -10.3, Beta apoptosis -1.4, SKKanGAS inh 1.4 and PfHsp90 set2 6.3.
CCCCCC(=O)Cc1cc(O)cc2c1C(=O)Oc1cc(O)c(C(=O)O)c(CCCCC)c1O2 was read as HIF activator -0.3, CSC inhib 51.2, T cruzi inh -12.0, Beta apoptosis -3.4 and SKKanGAS inh 71.3*.
For COc1cccc(NC(=O)CN2C(=O)COc3ccc(S(=O)(=O)N4CCCCCC4)cc32)c1 the results were HIF activator -0.8, CSC inhib -9.7, T cruzi inh 9.3, Beta apoptosis -4.2, SKKanGAS inh 0.3 and PfHsp90 set2 2.6.
`O=C(CNC(=O)c1ccccc1Br)Nc1cccc(S(=O)(=O)Nc2ccccc2Cl)c1` gave PfHsp90 set2 19.6.
CCOc1cc(-c2nc(-c3ccccc3)c(-c3cc([N+](=O)[O-])ccc3C)[nH]2)ccc1O was read as HIF activator -0.7, T cruzi inh 56.9*, Beta apoptosis 5.2, SKKanGAS inh 17.0 and PfHsp90 set2 -13.0.
O=C(NCc1ccccc1)c1cccc(NC(=O)C2CC2)c1 was read as PfHsp90 set2 1.7.
C/C(N)=C(/C#N)C(=O)CSc1nc2scc(-c3ccc(F)cc3)c2c(=O)n1C was read as HIF activator 0.2, CSC inhib 9.9, T cruzi inh 1.3, Beta apoptosis 3.2, SKKanGAS inh 70.4* and PfHsp90 set2 -6.7.
`COC(=O)c1cc(=O)n(Cc2cccs2)c(=Nc2ccc(F)cc2)s1` gave HIF activator -0.1, CSC inhib 121.0*, T cruzi inh 49.0, Beta apoptosis 3.9, SKKanGAS inh 3.5 and PfHsp90 set2 11.6.
Screening Cc1ccc(Cl)cc1NC(=S)N(Cc1cccnc1)Cc1ccccc1Cl returned HIF activator -0.1, CSC inhib 5.3, T cruzi inh 72.1*, Beta apoptosis 3.8, SKKanGAS inh 6.3 and PfHsp90 set2 -23.0.
For O=C(NC(=S)Nc1ccccc1O)c1ccc(-c2ccc(Cl)cc2)o1 the results were HIF activator 0.9, CSC inhib 25.9, T cruzi inh -11.5, Beta apoptosis -14.4, SKKanGAS inh 52.6* and PfHsp90 set2 -38.3.
O=C(N/N=C/c1cc([N+](=O)[O-])ccc1O)c1ccc2c(c1)OCCO2 was read as HIF activator 1.7, CSC inhib 10.6, T cruzi inh -15.5, Beta apoptosis 105.2*, SKKanGAS inh 69.8* and PfHsp90 set2 0.7.
Clc1ccc(-c2csc(=Nc3cccnc3)n2CCCn2ccnc2)cc1Cl was read as HIF activator 0.6, CSC inhib 8.8, T cruzi inh 57.1*, Beta apoptosis 22.9, SKKanGAS inh -3.0 and PfHsp90 set2 -9.3.
For COc1cc(/C=C/c2ccc3c(Br)cc(Br)c(O)c3n2)ccc1O the results were HIF activator -0.8, CSC inhib 115.1*, T cruzi inh 50.0, Beta apoptosis 63.2, SKKanGAS inh 97.4* and PfHsp90 set2 -69.4.
O=[N+]([O-])c1ccc(C2CCCC/C2=N/OCc2ccccc2F)c([N+](=O)[O-])c1 (centres undefined) was read as CSC inhib 23.7, Beta apoptosis -6.1, SKKanGAS inh -6.4 and PfHsp90 set2 -13.8.
Cc1csc(NC(=O)COc2ccc3c(c2)CCC3)n1 was read as Beta apoptosis -3.4 and PfHsp90 set2 9.2.
S=C(NCc1ccccn1)Nc1cccc(Cl)c1 was read as HIF activator 0.8, CSC inhib -7.1, T cruzi inh -15.8, Beta apoptosis -9.0, SKKanGAS inh -9.0 and PfHsp90 set2 -4.0.
For COc1ccc(NC(=O)Cc2nnc(SCC(=O)NC3CCCC3)n2C)cc1 the results were HIF activator 0.7, CSC inhib 4.0, T cruzi inh -6.8, Beta apoptosis -12.4, SKKanGAS inh 2.3 and PfHsp90 set2 -13.3.
Screening O=C(CC1CC2CCC1C2)NCCc1ccc(Cl)cc1 (centres undefined) returned HIF activator 0.8, CSC inhib -4.1, T cruzi inh 5.2, Beta apoptosis 84.9*, SKKanGAS inh -4.8 and PfHsp90 set2 -15.9.
Screening O=C(/C(=C/c1ccc(Cl)cc1)c1nc2ccccc2[nH]1)c1cccs1 returned HIF activator -4.1, CSC inhib 93.1*, T cruzi inh 59.1*, Beta apoptosis 126.0* and SKKanGAS inh 0.4.
Screening CC(=O)Nc1ccc(Nc2cc(C)nc3c(-c4ccccc4)c(C)nn23)cc1 returned HIF activator 0.4, CSC inhib -6.8, T cruzi inh 47.9, Beta apoptosis 2.6, SKKanGAS inh 17.8 and PfHsp90 set2 3.3.
For COc1ccc(CNCCC2(C(C)C)CCOC(C)(C)C2)cc1 (centres undefined) the results were HIF activator -0.2, CSC inhib -7.9, T cruzi inh 27.3, Beta apoptosis -1.7, SKKanGAS inh -0.3 and PfHsp90 set2 8.0.
